Laboratory results published in ChEMBL document CHEMBL1165965, “Synthesis and structure-activity relationships of 1,2,3,4-tetrahydropyrido[2,3-b]pyrazines as potent and selective inhibitors of the anaplastic lymphoma kinase” (Bioorg Med Chem, 2010).

Tests used:
[1] = tested on: eIF-2-alpha kinase GCN2 (Homo sapiens), Q9P2K8 [S808G]; experiment: Inhibition of GCN2 domian 2 S808G mutant at 1 uM
Procedure, shortened: (§1)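 Single-concentration screen on the Ambit KINOMEscan platform, run against a panel of 250–400 kinases. Per-kinase inhibition was also summarized as S(90), the fraction of kinases inhibited by more than 90%.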

[2] = biological target: Fibroblast growth factor receptor 2 (Homo sapiens) (UniProt P21802); experiment: Inhibition of FGFR2 at 1 uM
Procedure, shortened: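 Single-concentration screen using Ambit Bioscience KINOMEscan technology across a panel of 250–400 kinases. Per-kinase inhibition from this screen was summarized as S(90), the fraction of kinases inhibited by more than 90%.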

[3] = biological target: Tyrosine-protein kinase Fgr (Homo sapiens) (UniProt P09769); experiment: Inhibition of FGR at 1 uM; procedure, shortened: as §1
[4] = biological target: T1, Inhibitor of nuclear factor kappa-B kinase subunit epsilon (Homo sapiens) (UniProt Q14164); experiment: Inhibition of IKK-epsilon at 1 uM
T1 sequence (whole entry): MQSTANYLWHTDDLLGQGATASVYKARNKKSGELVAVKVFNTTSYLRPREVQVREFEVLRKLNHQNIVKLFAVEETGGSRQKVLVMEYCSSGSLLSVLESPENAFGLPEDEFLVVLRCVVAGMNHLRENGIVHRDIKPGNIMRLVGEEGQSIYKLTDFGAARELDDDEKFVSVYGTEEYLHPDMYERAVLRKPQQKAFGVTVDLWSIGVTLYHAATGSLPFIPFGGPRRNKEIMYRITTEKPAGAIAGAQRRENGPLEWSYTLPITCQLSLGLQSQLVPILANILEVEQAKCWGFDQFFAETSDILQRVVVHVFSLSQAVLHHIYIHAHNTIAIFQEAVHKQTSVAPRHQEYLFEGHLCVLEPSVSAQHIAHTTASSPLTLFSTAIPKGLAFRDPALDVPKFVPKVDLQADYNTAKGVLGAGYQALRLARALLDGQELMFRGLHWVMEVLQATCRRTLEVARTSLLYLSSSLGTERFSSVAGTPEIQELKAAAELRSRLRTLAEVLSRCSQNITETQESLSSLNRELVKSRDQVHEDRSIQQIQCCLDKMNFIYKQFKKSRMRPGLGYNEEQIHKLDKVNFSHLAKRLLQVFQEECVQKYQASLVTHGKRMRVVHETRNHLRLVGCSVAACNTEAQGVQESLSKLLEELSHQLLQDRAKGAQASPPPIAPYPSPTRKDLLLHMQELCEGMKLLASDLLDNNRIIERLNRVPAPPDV

[5] = biological target: Activin receptor type-2B (Homo sapiens) (UniProt Q13705); experiment: Inhibition of ACVR2B at 1 uM
Procedure, shortened: (§2)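 Ambit KINOMEscan screen at a single concentration across a 250–400 kinase panel, recorded as percent inhibition. Selectivity was expressed as S(90), the fraction of kinases inhibited >90%.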

[6] = biological target: T2, Tyrosine-protein kinase TXK (Homo sapiens) (UniProt P42681); experiment: Inhibition of TXK at 1 uM
T2 sequence (whole entry): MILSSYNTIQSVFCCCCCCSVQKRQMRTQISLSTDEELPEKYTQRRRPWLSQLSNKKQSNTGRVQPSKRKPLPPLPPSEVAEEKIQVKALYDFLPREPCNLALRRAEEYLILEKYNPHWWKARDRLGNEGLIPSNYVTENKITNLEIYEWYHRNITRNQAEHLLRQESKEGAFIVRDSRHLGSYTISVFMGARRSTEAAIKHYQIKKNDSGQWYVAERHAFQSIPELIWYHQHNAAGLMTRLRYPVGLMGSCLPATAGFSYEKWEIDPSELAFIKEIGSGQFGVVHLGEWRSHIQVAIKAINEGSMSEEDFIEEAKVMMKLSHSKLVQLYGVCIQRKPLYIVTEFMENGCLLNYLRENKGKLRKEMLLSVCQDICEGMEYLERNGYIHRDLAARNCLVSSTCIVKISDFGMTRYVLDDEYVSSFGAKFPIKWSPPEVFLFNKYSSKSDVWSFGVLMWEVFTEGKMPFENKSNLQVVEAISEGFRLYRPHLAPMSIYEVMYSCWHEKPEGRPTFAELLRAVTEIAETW

[7] = biological target: T3, Interleukin-1 receptor-associated kinase 3 (Homo sapiens) (UniProt Q9Y616); experiment: Inhibition of IRAK3 at 1 uM; procedure, shortened: as §1
T3 sequence (whole entry): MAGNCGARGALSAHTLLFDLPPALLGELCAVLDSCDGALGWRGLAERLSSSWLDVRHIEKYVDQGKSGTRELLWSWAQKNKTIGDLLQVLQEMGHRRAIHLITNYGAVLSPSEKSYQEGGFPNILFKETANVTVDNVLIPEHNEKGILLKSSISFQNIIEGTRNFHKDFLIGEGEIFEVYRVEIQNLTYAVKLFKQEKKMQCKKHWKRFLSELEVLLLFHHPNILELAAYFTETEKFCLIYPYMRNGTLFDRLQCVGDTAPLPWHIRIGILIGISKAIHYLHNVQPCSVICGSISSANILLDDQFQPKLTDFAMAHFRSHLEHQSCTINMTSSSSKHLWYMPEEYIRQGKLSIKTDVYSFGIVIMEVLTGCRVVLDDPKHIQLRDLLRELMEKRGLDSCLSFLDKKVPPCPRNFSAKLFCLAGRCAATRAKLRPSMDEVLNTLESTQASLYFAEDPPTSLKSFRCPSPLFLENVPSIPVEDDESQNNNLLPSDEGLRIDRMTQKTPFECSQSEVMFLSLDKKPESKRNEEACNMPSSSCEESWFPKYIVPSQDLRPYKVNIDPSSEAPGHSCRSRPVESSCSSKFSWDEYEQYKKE

[8] = biological target: T4, Atypical kinase COQ8B, mitochondrial (Homo sapiens) (UniProt Q96D53); experiment: Inhibition of ADCK4 at 1 uM; procedure, shortened: as §2
T4 sequence (whole entry): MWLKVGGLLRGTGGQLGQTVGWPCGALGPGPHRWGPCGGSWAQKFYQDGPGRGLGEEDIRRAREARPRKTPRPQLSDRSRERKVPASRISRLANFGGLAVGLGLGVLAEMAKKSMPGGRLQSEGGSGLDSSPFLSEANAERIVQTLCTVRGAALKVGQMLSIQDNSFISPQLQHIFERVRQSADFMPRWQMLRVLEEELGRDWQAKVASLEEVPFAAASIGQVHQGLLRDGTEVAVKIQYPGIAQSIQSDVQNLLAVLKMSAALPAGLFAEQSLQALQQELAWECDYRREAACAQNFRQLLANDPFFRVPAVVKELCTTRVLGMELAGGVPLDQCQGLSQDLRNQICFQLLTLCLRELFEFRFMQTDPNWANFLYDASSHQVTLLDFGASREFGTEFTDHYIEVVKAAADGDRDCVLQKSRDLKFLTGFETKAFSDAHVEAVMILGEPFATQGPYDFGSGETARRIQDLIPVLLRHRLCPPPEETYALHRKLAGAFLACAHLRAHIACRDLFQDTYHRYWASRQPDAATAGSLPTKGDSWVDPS

Chain of Tyrosine-protein kinase Fgr (Homo sapiens) (P09769 2-529 limits assumed): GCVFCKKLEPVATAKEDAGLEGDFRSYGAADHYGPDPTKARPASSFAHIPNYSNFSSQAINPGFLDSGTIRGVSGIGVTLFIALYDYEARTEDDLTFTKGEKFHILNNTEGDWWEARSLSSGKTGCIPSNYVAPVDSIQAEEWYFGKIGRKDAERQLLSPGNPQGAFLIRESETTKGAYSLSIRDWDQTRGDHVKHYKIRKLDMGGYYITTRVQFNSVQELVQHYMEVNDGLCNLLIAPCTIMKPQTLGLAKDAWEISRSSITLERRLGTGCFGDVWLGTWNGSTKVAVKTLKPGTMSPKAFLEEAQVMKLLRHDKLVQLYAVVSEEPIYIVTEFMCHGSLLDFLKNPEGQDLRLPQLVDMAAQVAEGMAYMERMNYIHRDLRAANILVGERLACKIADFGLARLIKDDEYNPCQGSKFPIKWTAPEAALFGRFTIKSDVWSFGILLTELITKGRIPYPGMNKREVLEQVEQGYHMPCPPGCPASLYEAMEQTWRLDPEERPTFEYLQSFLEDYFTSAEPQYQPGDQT
Chain of Fibroblast growth factor receptor 2 (Homo sapiens) (P21802 22-821 limits assumed): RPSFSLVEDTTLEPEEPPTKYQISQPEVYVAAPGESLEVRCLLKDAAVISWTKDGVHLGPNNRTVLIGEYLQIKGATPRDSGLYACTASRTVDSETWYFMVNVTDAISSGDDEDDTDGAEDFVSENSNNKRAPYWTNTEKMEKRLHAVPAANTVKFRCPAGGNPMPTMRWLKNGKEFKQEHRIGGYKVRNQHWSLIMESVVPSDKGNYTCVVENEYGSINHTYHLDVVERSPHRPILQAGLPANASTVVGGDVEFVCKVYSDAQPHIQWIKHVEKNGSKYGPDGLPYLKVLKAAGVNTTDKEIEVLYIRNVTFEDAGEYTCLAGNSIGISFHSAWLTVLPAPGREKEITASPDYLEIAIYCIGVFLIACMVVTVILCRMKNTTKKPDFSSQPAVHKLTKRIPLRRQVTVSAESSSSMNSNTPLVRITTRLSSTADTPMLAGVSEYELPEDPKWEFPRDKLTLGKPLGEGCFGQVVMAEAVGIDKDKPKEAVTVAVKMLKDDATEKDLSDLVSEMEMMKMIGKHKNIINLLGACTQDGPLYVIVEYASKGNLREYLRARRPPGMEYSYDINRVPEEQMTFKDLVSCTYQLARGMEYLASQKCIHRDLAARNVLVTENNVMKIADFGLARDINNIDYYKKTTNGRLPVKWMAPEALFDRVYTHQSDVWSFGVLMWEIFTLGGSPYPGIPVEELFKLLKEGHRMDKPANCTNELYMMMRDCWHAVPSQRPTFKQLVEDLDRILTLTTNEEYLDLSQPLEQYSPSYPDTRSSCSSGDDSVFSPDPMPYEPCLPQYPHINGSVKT
Chain of eIF-2-alpha kinase GCN2 (Homo sapiens), Q9P2K8 [S808G] (Q9P2K8 whole entry S808G): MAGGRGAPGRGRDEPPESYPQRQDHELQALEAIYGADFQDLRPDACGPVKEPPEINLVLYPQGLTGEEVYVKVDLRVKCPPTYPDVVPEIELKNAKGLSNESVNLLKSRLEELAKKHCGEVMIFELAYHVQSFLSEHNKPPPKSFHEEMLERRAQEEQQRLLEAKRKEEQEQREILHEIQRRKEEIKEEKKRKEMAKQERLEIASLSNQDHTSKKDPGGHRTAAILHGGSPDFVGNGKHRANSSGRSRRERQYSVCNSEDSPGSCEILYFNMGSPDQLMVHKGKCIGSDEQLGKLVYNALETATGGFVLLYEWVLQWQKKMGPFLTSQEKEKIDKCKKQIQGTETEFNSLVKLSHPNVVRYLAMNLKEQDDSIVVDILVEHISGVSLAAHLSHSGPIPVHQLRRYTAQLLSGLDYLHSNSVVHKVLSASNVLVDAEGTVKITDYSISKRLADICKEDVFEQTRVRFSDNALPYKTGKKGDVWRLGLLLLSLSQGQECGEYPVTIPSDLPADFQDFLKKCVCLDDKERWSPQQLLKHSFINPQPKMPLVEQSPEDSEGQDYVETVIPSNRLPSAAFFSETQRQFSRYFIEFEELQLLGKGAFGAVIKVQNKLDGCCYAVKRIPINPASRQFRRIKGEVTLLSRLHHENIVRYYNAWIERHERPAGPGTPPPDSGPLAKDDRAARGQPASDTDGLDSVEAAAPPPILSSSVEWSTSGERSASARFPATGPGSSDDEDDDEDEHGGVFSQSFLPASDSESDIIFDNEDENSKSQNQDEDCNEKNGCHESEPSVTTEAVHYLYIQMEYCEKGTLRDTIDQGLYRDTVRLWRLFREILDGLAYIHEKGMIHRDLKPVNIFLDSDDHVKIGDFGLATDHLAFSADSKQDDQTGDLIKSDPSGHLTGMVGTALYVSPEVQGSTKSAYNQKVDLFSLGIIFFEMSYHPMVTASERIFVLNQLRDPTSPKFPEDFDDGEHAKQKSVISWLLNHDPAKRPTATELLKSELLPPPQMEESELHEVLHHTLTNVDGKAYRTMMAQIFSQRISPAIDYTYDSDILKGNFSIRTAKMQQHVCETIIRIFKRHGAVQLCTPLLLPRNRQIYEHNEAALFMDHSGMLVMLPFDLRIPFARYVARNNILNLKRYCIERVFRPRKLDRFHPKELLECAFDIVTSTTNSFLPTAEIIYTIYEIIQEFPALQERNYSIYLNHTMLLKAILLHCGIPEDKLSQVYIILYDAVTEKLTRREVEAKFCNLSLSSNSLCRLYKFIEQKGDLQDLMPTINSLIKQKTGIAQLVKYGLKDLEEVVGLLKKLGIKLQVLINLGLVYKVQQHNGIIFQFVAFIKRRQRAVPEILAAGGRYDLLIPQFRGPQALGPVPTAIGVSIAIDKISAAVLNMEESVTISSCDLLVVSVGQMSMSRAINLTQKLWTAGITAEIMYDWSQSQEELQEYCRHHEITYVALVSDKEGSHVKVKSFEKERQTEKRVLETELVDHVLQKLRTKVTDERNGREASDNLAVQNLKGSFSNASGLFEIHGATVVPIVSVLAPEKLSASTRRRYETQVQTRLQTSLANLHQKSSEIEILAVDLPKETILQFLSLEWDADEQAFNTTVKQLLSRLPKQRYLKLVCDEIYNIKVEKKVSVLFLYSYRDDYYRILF
Chain of Activin receptor type-2B (Homo sapiens) (Q13705 whole entry): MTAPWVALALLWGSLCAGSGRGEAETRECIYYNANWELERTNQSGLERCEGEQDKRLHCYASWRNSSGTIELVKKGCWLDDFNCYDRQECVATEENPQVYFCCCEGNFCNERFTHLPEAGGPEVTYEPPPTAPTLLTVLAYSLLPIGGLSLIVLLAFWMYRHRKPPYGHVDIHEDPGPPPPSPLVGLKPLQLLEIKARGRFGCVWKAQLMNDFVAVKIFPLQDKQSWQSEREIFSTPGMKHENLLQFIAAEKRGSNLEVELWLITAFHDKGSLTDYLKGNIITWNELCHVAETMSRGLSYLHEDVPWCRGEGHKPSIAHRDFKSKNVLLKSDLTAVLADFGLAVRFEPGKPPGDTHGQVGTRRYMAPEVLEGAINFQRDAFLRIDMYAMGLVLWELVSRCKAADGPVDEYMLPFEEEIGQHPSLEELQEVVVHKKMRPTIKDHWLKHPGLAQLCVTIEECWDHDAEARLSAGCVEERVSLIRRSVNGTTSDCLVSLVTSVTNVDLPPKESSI

| SMILES | inhibition [1] | inhibition [2] | inhibition [3] | inhibition [4] | inhibition [5] | inhibition [6] | inhibition [7] | inhibition [8] |
| --- | --- | --- | --- | --- | --- | --- | --- | --- |
| CN1CCN(c2ccc(-c3cnc4c(c3)N(Cc3cc(F)ccc3F)CCN4)cn2)CC1 | < 50% | < 50% | < 50% | < 50% | < 50% | < 50% | < 50% | < 50% |
| CC(=O)N1CCN(c2cc(-c3cnc4c(c3)N(Cc3cc(Cl)ccc3C(F)(F)F)CCN4)ccn2)CC1 | < 50% | < 50% | < 50% | < 50% | < 50% | < 50% | < 50% | < 50% |
| CN1CCN(c2ccc(-c3cnc4c(c3)N(Cc3c(F)ccc(F)c3Cl)CCN4)cn2)CC1 | < 50% | < 50% | < 50% | < 50% | < 50% | < 50% | < 50% | < 50% |
| FC(F)(F)c1ccc(Cl)cc1CN1CCNc2ncc(-c3ccnc(N4CCNCC4)c3)cc21 | < 50% | < 50% | < 50% | < 50% | < 50% | < 50% | 74% | < 50% |
| CN1CCN(c2ccc(-c3cnc4c(c3)N(Cc3cc(Cl)ccc3Cl)CCN4)cn2)CC1 | < 50% | < 50% | < 50% | < 50% | < 50% | < 50% | < 50% | < 50% |
| O=C(c1ccc(-c2cnc3c(c2)N(Cc2cc(Cl)ccc2C(F)(F)F)CCN3)cc1)N1CCC(N2CCCC2)CC1 | < 50% | < 50% | < 50% |  | < 50% | < 50% | < 50% | < 50% |
| O=C(O)c1ccc(-c2cnc3c(c2)N(Cc2cc(Cl)ccc2C(F)(F)F)CCN3)cc1 | < 50% | < 50% | < 50% |  | < 50% | < 50% | < 50% | < 50% |
| CN1CCN(c2ccc(-c3cnc4c(c3)N(Cc3cc(Cl)ccc3C(F)(F)F)CCN4)cn2)CC1 | < 50% | < 50% | < 50% | < 50% | < 50% | < 50% | < 50% | < 50% |
| O=C(c1ccc(-c2cnc3c(c2)N(Cc2cc(Cl)ccc2C(F)(F)F)CCN3)cc1)N1CCCCC1 | < 50% | < 50% | < 50% |  | < 50% | < 50% | < 50% | < 50% |
| COC1CCN(C(=O)c2ccc(-c3cnc4c(c3)N(Cc3cc(Cl)ccc3C(F)(F)F)CCN4)cc2)CC1 | < 50% | < 50% | < 50% |  | < 50% | < 50% | < 50% | < 50% |
